Measurements as given in article PMC3346673 (Toxicological and environmental chemistry, 2012).
Where “and” joins values, the source holds several entries; their conditions need not be identical. Equal values may be shown once.

Experiments:
[1] = Hydroxyl radical absorbance capacity; settings: Trolox equivalency
[2] = Metabolic profiling with human liver microsomes; type: in vitro ADME; settings: incubation with human liver microsomes, MS identification
Procedure, shortened: (§1)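 Test compound incubated with human or rat liver microsomes. Products separated by HPLC and identified by electrospray MS and MS:MS, using information-dependent acquisition on the parent ion, enhanced product ion scans, and linear ion trap scanning of trapped fragments.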

[3] = Metabolic profiling with rat liver microsomes; type: in vitro ADME; settings: incubation with rat liver microsomes, MS identification
Procedure, shortened: as §1

[4] = tested on: rats injected with lethal doses of mercury chloride; assay: Survival of young rats after lethal doses of mercury chloride; type: in vivo, rat (Sprague-Dawley)
Procedure, shortened: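 Thirty-six young male Sprague-Dawley rats (225–245 g) were split into three groups of 12. They received HgCl2 sc under the right abdominal skin at 1.0, 2.0 or 14 mg kg−1. Six per group then got test compound sc on the left side 20–25 min later in isotonic 25% DMSO:75% PBS: 528 micromoles for the two lower doses, 880 micromoles for the top dose.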

[5] = Plasma clearance after intravenous dosing; type: in vivo, rat (Sprague-Dawley)
Procedure, shortened: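 Male Sprague-Dawley rats received 1 mg kg−1 test compound intravenously. Plasma levels were measured by the biodistribution LC-MS:MS method: heparinised, chilled plasma, DTT reduction, then reversed-phase ammonium formate/acetonitrile gradient with ESI MRM detection.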

rats = assay: 28 day repeated oral dose toxicity study with clinical chemistry and hematology; type: in vivo, rat (Wistar); settings: for Ca^2+ / Cl^− / HCT / HGB / K^+ / Mg^2+ / Na^+ / Phosphorus / RBC: mean
Procedure, shortened: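 Male and female Wistar rats, 10 of each sex per group, gavaged daily for 28 days with the test compound suspended in corn oil at 0, 0.1, 0.5 or 1.0 g kg−1 body weight day−1.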

[6] = tested on: aortic endothelial membranes in culture; settings: aortic endothelial membranes in culture ref Secor et al. 2011; cited from earlier work
[7] = Solubility and stability of NBMI and its Hg complex; type: physicochemical
[8] = Oral absorption, plasma pharmacokinetics after oral gavage; type: in vivo, rat (Sprague-Dawley); settings: for Tmax / half-life: male, Sprague-Dawley, rat, plasma, po
[9] = Oxygen radical absorbance capacity; settings: Trolox equivalency
[10] = tested on: Salmonella typhimurium strains TA1537, TA98, TA100, and TA1535; assay: Ames test for mutagenic activity; type: cell-based; settings: reversion of mutations in the histidine operon
[11] = iv 1 mg kg^−1, individual rats 1-3
[12] = iv 1 mg kg^−1, plasma, individual rats 1-3
[13] = 0.1, 0.5 and 1.0 g kg^−1 day^−1 gavage, 28 days
[14] = females, 100 mg kg^−1, end of 28 day daily dosing
[15] = females, 500 mg kg^−1, end of 28 day daily dosing
[16] = females, 1000 mg kg^−1, end of 28 day daily dosing
[17] = males, 100 mg kg^−1, end of 28 day daily dosing
[18] = males, 500 mg kg^−1, end of 28 day daily dosing
[19] = males, 1000 mg kg^−1, end of 28 day daily dosing

SMILES: O=C(NCCS)c1cccc(C(=O)NCCS)c1 [NBMI, N,N′-bis(2-mercaptoethyl)isophthalamide]
- HORAC score [1]: 299,000 Trolox units 100g^−1
- metabolites detected [2]: only two NBMI modified structures
- metabolites detected [3]: only two NBMI modified structures
- PERCENT SURVIVAL ([4]; HgCl2 1 mg kg^−1 sc, NBMI 528 micromoles (150 mg) kg^−1 sc, 0 hrs): 100%
- PERCENT SURVIVAL ([4]; HgCl2 1 mg kg^−1 sc, NBMI 528 micromoles (150 mg) kg^−1 sc, 6 hrs): 100%
- PERCENT SURVIVAL ([4]; HgCl2 1 mg kg^−1 sc, NBMI 528 micromoles (150 mg) kg^−1 sc, 12 hrs): 100%
- PERCENT SURVIVAL ([4]; HgCl2 1 mg kg^−1 sc, NBMI 528 micromoles (150 mg) kg^−1 sc, 24 hrs): 100%
- PERCENT SURVIVAL ([4]; HgCl2 1 mg kg^−1 sc, NBMI 528 micromoles (150 mg) kg^−1 sc, 48 hrs): 100%
- PERCENT SURVIVAL ([4]; HgCl2 1 mg kg^−1 sc, NBMI 528 micromoles (150 mg) kg^−1 sc, 72 hrs): 100%
- PERCENT SURVIVAL ([4]; HgCl2 2 mg kg^−1 sc, NBMI 528 micromoles (150 mg) kg^−1 sc, 0 hrs): 100%
- PERCENT SURVIVAL ([4]; HgCl2 2 mg kg^−1 sc, NBMI 528 micromoles (150 mg) kg^−1 sc, 6 hrs): 100%
- PERCENT SURVIVAL ([4]; HgCl2 2 mg kg^−1 sc, NBMI 528 micromoles (150 mg) kg^−1 sc, 12 hrs): 100%
- PERCENT SURVIVAL ([4]; HgCl2 2 mg kg^−1 sc, NBMI 528 micromoles (150 mg) kg^−1 sc, 24 hrs): 100%
- PERCENT SURVIVAL ([4]; HgCl2 2 mg kg^−1 sc, NBMI 528 micromoles (150 mg) kg^−1 sc, 48 hrs): 100%
- PERCENT SURVIVAL ([4]; HgCl2 2 mg kg^−1 sc, NBMI 528 micromoles (150 mg) kg^−1 sc, 72 hrs): 100%
- PERCENT SURVIVAL ([4]; HgCl2 14 mg kg^−1 sc, NBMI 880 micromoles (250 mg) kg^−1 sc, 0 hrs): 100%
- PERCENT SURVIVAL ([4]; HgCl2 14 mg kg^−1 sc, NBMI 880 micromoles (250 mg) kg^−1 sc, 6 hrs): 100%
- PERCENT SURVIVAL ([4]; HgCl2 14 mg kg^−1 sc, NBMI 880 micromoles (250 mg) kg^−1 sc, 12 hrs): 100%
- PERCENT SURVIVAL ([4]; HgCl2 14 mg kg^−1 sc, NBMI 880 micromoles (250 mg) kg^−1 sc, 24 hrs): 100%
- PERCENT SURVIVAL ([4]; HgCl2 14 mg kg^−1 sc, NBMI 880 micromoles (250 mg) kg^−1 sc, 48 hrs): 67%
- PERCENT SURVIVAL ([4]; HgCl2 14 mg kg^−1 sc, NBMI 880 micromoles (250 mg) kg^−1 sc, 72 hrs): 67%
- condition of the surviving rats on long term observation ([4]; surviving 16 rats from all groups observed for three months): No adverse effects were noted
- clearance relative to liver blood flow of a typical rat (3.3 L hr^−1 kg^−1) ([5]; iv 1 mg kg^−1): approximately 30%
- Plasma concentration ([5]; iv 1 mg kg^−1, 0.083 hr, individual rats 1-3): 535 ng/mL and 423 ng/mL
- Plasma concentration ([5]; iv 1 mg kg^−1, 0.25 hr, individual rats 1-3): 320 ng/mL and 254 ng/mL
- Plasma concentration ([5]; iv 1 mg kg^−1, 0.5 hr, individual rats 1-3): 228 ng/mL and 203 ng/mL
- Plasma concentration ([5]; iv 1 mg kg^−1, 1 hr, individual rats 1-3): 155 ng/mL and 124 ng/mL
- Plasma concentration ([5]; iv 1 mg kg^−1, 3 hr, individual rats 1-3): 84.1 ng/mL and 63.1 ng/mL
- Plasma concentration ([5]; iv 1 mg kg^−1, 6 hr, individual rats 1-3): 32.7 ng/mL and 28.9 ng/mL
- Plasma concentration ([5]; iv 1 mg kg^−1, 24 hr, individual rats 1-3): 6.6 ng/mL and 8.84 ng/mL and 3.7 ng/mL
- Co, maximum plasma concentration extrapolated to t=0 [5, 11]: 633 ng/mL and 691 ng/mL and 545 ng/mL
- Vss, steady state volume of distribution [5, 11]: 7.2 L/kg and 7.3 L/kg
- Co, maximum plasma concentration extrapolated to t=0 ([5]; iv 1 mg kg^−1, mean): 623 ng/mL
- CL, clearance [5, 12]: 15.2 mL/min/kg and 21 mL/min/kg
- t1/2, half-life [5, 12]: 7.28 h and 5.42 h
- concentration at 24 hr ([5]; male, Sprague-Dawley, rat, plasma, iv, 1 mg kg^−1, Plasma concentration, iv 1 mg kg^−1, 24 hr, mean): 6.38 ng/mL
- clearance ([5]; male, Sprague-Dawley, rat, plasma, iv, 1 mg/kg, CL, clearance, iv 1 mg kg^−1, plasma, mean): 16.8 mL/min/kg
- Vd ([5]; male, Sprague-Dawley, rat, plasma, iv, 1 mg/kg, Vss, steady state volume of distribution, iv 1 mg kg^−1, mean): 6.7 L/kg
- half-life ([5]; male, Sprague-Dawley, rat, plasma, iv, 1 mg/kg, t1/2, half-life, iv 1 mg kg^−1, plasma, mean): 6.18 h
- deaths and clinical signs (rats; [13]): No deaths or abnormal weight loss, ataxia, loss of appetite
- microscopic and histological analysis of organs (rats; [13]): None of their organs displayed changes indicating toxic effects
- spleen finding (rats; [13]): mild to moderate B-cell proliferation
- Ca^2+ (rats; [14]): 10.78 mg/dL
- Cl^− (rats; [14]): 103 meq L^−1
- HCT (rats; [14]): 43.7%
- HGB (rats; [14]): 15.2 gm DL^−1
- K^+ (rats; [14]): 4.81 meq L^−1
- Mg^2+ (rats; [14]): 2.64 meq L^−1
- Na^+ (rats; [14]): 142 meq L^−1
- Phosphorus (rats; [14]): 7.82 mg/dL
- RBC (rats; [14]): 8.0 mill UL^−1
- Ca^2+ (rats; [15]): 10.89 mg/dL
- Cl^− (rats; [15]): 105 meq L^−1
- HCT (rats; [15]): 42%
- HGB (rats; [15]): 15 gm DL^−1
- K^+ (rats; [15]): 5.08 meq L^−1
- Mg^2+ (rats; [15]): 2.72 meq L^−1
- Na^+ (rats; [15]): 143 meq L^−1
- Phosphorus (rats; [15]): 8.15 mg/dL
- RBC (rats; [15]): 8.0 mill UL^−1
- Ca^2+ (rats; [16]): 10.84 mg/dL
- Cl^− (rats; [16]): 105 meq L^−1
- HCT (rats; [16]): 40%
- HGB (rats; [16]): 14 gm DL^−1
- K^+ (rats; [16]): 4.89 meq L^−1
- Mg^2+ (rats; [16]): 2.82 meq L^−1
- Na^+ (rats; [16]): 144 meq L^−1
- Phosphorus (rats; [16]): 8.49 mg/dL
- RBC (rats; [16]): 7.6 mill UL^−1
- Ca^2+ (rats; [17]): 10.64 mg/dL
- Cl^− (rats; [17]): 105 meq L^−1
- HCT (rats; [17]): 46.2%
- HGB (rats; [17]): 15.6 gm DL^−1
- K^+ (rats; [17]): 4.83 meq L^−1
- Mg^2+ (rats; [17]): 2.58 meq L^−1
- Na^+ (rats; [17]): 143 meq L^−1
- Phosphorus (rats; [17]): 8.23 mg/dL
- RBC (rats; [17]): 8.7 mill UL^−1
- Ca^2+ (rats; [18]): 10.6 mg/dL
- Cl^− (rats; [18]): 104 meq L^−1
- HCT (rats; [18]): 45.1%
- HGB (rats; [18]): 15.2 gm DL^−1
- K^+ (rats; [18]): 5.03 meq L^−1
- Mg^2+ (rats; [18]): 2.62 meq L^−1
- Na^+ (rats; [18]): 144 meq L^−1
- Phosphorus (rats; [18]): 8.42 mg/dL
- RBC (rats; [18]): 8.3 mill UL^−1
- Ca^2+ (rats; [19]): 10.53 mg/dL
- Cl^− (rats; [19]): 106 meq L^−1
- HCT (rats; [19]): 45.5%
- HGB (rats; [19]): 15.5 gm DL^−1
- K^+ (rats; [19]): 5.15 meq L^−1
- Mg^2+ (rats; [19]): 2.56 meq L^−1
- Na^+ (rats; [19]): 143 meq L^−1
- Phosphorus (rats; [19]): 8.84 mg/dL
- RBC (rats; [19]): 8.5 mill UL^−1
- prevention of damage induced by mercury exposure [6]: very effective prevention of the damage induced by mercury exposure
- toxicity on membrane integrity [6]: no toxicity on membrane integrity
- solubility in 95% ethanol or dimethylsulfoxide (DMSO) [7]: readily dissolves
- solubility in water [7]: water insoluble
- Tmax ([8]; 7 mg/kg): 2.3 ± 1.2 h
- half-life ([8]; 7 mg/kg): 5.47 ± 1.75 h
- Tmax ([8]; 35 mg/kg): 2.3 ± 1.2 h
- half-life ([8]; 35 mg/kg): 5.6 ± 1.02 h
- absorbance of NBMI into plasma from oral dose ([8]; oral 7 mg kg^−1, estimated against iv 1 mg kg^−1): 13 ± 5.9%
- absorbance of NBMI into plasma from oral dose ([8]; oral 35 mg kg^−1, estimated against iv 1 mg kg^−1): 15 ± 3.6%
- ORAC score [9]: 199,000 Trolox units 100g^−1
- mutagenicity, Ames analysis [10]: non-mutagenic
